Results from ChEMBL document CHEMBL5649170, “Sustained microglial depletion with CSF1R inhibitor impairs parenchymal plaque development in an Alzheimer's disease model” (Nat Commun, 2019).

Columns and labels:
[1] = molecular target: RAC-gamma serine/threonine-protein kinase (Homo sapiens, UniProt Q9Y243); assay: Inhibition of AKT3 (unknown origin)
[2] = molecular target: Serine/threonine-protein kinase BRSK1 (Homo sapiens, UniProt Q8TDC3); assay: Inhibition of BRSK1 (unknown origin)
CDK7/Cyclin H/MNAT1 = CDK7/Cyclin H/MNAT1 (Homo sapiens, UniProt P50613); assay: Inhibition of CDK7/CyclinH/MNAT1 (unknown origin); assay type: protein-complex assay
Sequence of CDK7/Cyclin H/MNAT1 (P51946 whole entry): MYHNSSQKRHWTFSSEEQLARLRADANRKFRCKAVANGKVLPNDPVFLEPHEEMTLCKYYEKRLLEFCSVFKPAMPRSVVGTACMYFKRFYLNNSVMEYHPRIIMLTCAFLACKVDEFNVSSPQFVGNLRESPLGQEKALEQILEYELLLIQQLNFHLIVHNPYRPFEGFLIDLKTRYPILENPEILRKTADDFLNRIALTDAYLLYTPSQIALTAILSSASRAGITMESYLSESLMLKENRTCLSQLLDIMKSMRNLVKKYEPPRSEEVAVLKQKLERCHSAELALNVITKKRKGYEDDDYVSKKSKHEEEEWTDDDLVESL
Sequence of CDK7/Cyclin H/MNAT1 (P50613 whole entry): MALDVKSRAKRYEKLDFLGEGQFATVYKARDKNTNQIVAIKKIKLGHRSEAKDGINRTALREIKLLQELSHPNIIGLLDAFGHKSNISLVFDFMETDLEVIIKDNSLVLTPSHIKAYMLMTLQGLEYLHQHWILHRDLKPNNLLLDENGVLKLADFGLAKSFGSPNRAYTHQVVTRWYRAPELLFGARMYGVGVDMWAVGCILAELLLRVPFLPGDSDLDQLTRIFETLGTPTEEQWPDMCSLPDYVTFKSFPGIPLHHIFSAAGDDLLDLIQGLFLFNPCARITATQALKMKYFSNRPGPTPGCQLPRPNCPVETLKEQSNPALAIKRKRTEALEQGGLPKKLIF
Sequence of CDK7/Cyclin H/MNAT1 (P51948 whole entry, further chain): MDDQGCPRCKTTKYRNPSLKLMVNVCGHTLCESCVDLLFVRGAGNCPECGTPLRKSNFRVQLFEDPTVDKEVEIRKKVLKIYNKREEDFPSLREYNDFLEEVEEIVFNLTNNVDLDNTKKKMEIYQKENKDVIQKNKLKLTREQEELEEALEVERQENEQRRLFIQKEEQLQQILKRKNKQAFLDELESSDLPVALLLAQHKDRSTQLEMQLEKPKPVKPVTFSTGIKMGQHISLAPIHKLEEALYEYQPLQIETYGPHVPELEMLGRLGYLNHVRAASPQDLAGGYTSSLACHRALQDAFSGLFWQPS

Ephrin type-B receptor 1 = Ephrin type-B receptor 1 (Homo sapiens, UniProt P54762); assay: Inhibition of EPHB1 (unknown origin)
Sequence of Ephrin type-B receptor 1 (P54762 whole entry): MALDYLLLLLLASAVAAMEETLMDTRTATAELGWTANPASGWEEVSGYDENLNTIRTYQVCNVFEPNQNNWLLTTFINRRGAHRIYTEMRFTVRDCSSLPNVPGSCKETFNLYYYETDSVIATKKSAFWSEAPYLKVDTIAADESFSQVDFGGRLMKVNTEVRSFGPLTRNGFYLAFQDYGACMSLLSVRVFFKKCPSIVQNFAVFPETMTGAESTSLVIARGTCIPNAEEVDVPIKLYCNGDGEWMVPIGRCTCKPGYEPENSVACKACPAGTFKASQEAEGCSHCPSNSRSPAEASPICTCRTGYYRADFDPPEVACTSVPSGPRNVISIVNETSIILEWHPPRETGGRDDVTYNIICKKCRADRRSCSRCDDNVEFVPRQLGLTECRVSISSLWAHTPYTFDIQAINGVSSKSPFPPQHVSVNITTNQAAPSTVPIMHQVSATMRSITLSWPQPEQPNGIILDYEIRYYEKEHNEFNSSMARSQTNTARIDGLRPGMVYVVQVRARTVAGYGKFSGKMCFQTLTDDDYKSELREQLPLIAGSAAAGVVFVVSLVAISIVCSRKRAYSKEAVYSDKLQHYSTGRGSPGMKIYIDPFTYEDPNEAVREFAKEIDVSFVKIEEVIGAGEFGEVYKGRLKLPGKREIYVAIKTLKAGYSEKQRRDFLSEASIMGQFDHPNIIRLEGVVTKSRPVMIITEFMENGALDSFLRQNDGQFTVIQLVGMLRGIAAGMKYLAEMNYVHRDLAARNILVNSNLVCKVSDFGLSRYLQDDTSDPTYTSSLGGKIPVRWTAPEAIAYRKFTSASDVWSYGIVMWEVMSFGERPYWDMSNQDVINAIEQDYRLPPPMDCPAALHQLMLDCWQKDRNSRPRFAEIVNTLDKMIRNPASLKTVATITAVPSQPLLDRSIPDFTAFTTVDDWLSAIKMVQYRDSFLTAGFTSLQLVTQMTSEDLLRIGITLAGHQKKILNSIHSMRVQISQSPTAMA

[3] = molecular target: Homeodomain-interacting protein kinase 1 (Homo sapiens, UniProt Q86Z02); assay: Inhibition of HIPK1 (unknown origin)
[4] = molecular target: BDNF/NT-3 growth factors receptor (Homo sapiens, UniProt Q16620); assay: Inhibition of NTRK2 (unknown origin)
Sequence of BDNF/NT-3 growth factors receptor (Q16620 whole entry): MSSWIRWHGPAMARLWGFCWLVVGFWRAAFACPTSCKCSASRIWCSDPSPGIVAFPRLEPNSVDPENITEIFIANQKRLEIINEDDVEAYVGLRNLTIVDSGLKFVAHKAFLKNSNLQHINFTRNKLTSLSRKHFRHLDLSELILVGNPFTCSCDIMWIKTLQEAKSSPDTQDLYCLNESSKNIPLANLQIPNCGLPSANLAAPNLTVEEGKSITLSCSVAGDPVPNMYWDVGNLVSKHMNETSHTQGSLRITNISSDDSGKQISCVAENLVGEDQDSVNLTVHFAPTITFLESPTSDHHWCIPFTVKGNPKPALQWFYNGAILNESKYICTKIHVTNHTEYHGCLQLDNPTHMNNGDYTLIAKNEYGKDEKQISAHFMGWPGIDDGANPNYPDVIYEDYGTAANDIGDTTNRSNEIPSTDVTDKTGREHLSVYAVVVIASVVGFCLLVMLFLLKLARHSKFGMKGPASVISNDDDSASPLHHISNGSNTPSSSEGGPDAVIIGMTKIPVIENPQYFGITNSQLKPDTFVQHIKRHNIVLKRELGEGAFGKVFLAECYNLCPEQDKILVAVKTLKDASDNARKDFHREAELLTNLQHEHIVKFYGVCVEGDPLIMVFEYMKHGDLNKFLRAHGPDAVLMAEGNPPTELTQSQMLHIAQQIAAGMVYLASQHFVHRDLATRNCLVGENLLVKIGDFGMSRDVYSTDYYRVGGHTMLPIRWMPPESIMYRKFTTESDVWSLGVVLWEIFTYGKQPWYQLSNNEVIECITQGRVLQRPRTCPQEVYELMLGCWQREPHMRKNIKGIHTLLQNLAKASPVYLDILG

[5] = molecular target: cGMP-dependent protein kinase 2 (Homo sapiens, UniProt Q13237); assay: Inhibition of PRKG2 (unknown origin)
Sequence of cGMP-dependent protein kinase 2 (Q13237 whole entry): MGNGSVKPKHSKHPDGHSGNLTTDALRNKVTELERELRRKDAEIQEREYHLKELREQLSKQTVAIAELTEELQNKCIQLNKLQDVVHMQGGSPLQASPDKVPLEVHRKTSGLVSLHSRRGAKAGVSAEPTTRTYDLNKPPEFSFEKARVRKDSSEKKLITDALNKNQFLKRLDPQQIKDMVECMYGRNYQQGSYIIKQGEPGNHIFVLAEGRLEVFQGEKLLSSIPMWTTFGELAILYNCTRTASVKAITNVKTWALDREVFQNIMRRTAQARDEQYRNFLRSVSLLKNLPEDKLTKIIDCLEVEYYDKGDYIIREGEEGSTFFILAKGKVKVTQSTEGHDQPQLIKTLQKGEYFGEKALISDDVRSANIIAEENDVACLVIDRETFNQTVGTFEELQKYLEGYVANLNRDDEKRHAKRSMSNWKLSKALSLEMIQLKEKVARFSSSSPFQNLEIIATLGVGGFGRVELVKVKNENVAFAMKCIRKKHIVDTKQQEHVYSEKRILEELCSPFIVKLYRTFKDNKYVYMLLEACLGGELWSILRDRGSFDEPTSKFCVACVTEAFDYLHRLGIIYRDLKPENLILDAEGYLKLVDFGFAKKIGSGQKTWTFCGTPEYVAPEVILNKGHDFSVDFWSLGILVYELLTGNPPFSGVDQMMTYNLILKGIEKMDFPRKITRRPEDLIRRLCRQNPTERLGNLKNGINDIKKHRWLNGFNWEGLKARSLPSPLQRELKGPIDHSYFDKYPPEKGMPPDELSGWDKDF

[6] = AUC (0 to infinity) in mouse at 1.92 mg/kg, iv administered as single dose; assay type: ADME, organism-based; details: in vivo
[7] = Clearance in dog at 1.00 mg/kg, iv administered as single dose; assay type: ADME, organism-based, Canis lupus familiaris; details: in vivo
[8] = AUC (0 to 24 hrs) in mouse brain at 300 ppm administered as rodent chow for 14 days; assay type: ADME, tissue-based; details: route po, time 14 day
[9] = Ratio of drug concentration in brain to plasma in mouse at 300 ppm administered as rodent chow for 14 days; assay type: ADME, cell-free; details: route po, time 14 day, read-out: BPR
[10] = Toxicity in wildtype mouse assessed as average speed at 1200 ppm administered as rodent chow for 10 to 24 weeks by Open field test (reference value: 0.044 to 0.09 meter/s); details: in vivo, po, time 10-24 weeks
Mus musculus [11] = assay: Antialzheimer activity in 5XFAD mouse assessed as average plaque volume in somatosensory cortex at 1200 ppm administered as rodent chow starting from 1.5 months and measured after 7 months by Thio-S staining based confocal microscopic analysis (reference value: 711.144 to 2878.724 microm3); assay type: functional; details: route po, time 5.5 months, 4015 h
[12] = molecular target: T1, Macrophage colony-stimulating factor 1 receptor (Mus musculus) (UniProt P09581); assay: (§1) In vivo inhibition of CSF1R in wildtype mouse assessed as iron reactivity by measuring hemosiderin intensity of prussian blue staining in retro spinal cortex at 1200 ppm administered as rodent chow starting from 1.5 months and measured after 4 months by confocal microscopic analysis (reference value: 0.362 to 5.194 a.u.); assay type: functional; details: route po, time 2.5 months
T1 sequence (whole entry): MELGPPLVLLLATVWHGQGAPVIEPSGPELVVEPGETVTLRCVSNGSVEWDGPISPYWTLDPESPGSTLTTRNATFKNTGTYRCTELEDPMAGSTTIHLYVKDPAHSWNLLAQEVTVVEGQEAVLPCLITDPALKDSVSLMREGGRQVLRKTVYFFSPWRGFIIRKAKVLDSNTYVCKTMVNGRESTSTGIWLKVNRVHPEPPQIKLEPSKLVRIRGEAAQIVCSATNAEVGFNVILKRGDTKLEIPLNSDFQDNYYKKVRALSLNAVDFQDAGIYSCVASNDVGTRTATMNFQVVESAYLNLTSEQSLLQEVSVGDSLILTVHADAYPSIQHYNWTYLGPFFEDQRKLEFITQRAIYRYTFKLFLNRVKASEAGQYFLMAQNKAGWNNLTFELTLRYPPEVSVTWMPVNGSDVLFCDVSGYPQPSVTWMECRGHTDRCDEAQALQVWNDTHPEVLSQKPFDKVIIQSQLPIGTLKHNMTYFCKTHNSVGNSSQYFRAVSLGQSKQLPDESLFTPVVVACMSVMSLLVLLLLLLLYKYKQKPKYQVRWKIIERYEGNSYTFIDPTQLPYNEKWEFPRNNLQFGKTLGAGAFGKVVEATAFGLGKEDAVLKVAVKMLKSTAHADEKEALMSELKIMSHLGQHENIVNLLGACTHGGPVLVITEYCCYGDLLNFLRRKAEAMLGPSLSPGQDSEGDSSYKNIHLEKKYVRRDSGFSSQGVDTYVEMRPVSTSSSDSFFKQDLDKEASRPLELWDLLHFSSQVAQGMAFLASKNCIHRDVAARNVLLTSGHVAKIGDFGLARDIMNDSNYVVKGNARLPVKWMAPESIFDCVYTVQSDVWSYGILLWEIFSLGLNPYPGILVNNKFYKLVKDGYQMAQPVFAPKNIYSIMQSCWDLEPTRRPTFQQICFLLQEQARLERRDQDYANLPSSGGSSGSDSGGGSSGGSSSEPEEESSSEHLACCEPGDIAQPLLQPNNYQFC
Method in brief: (§2)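 Wild-type or 5xFAD mice fed PLX5622 (1200 ppm) in AIN-76A chow from 1.5 months of age, examined in 4- and 7-month-old cohorts. Brain sections stained with a Prussian blue kit per kit instructions to detect iron deposits (microbleeds).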

[13] = molecular target: T1, Macrophage colony-stimulating factor 1 receptor (Mus musculus); assay: as §1, with “thalamus” for “retro spinal cortex”, “7” for “4”, “0.068” for “0.362”, “2.717” for “5.194”; assay type: functional; details: route po, time 5.5 months; method in brief: as §2
Mus musculus [14] = assay: Effect on APP processing pathway in wildtype mouse assessed as C83 protein signal intensity in cortex at 1200 ppm administered as rodent starting from 1.5 months and measured after 7 months (reference value: 2.769 to 56.642 %); assay type: functional; details: route po, time 5.5 months, 4015 h
[15] = Effect on C1qa gene expression in wild type mouse cortex at 1200 ppm administered as rodent chow starting from 1.5 months and measured after 7 months by RNA-Seq analysis (reference value: 16.071 to 20.526 RPKM); assay type: functional; details: route po, time 5.5 months, 4015 h
Method in brief: (§3)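 WT and 5xFAD mice were treated with 1200 ppm PLX5622 chow or control chow from 1.5 to 7 months of age. Brains were microdissected into cortex, hippocampus and thalamus, and RNA was extracted from tissue powder. Whole-transcriptome RNA-Seq libraries were sequenced, with n = 4 per group per region (48 samples).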

[16] = Effect on C1qa gene expression in 5XFAD mouse thalamus at 1200 ppm administered as rodent chow starting from 1.5 months and measured after 7 months by RNA-Seq analysis (reference value: 36.243 to 61.660 RPKM); assay type: functional; details: route po, time 5.5 months, 4015 h; method in brief: as §3
[17] = Prevention of Dusp5 gene downregulation in 5XFAD mouse hippocampus assessed as percent change in Reads Per kilo base per Million mapped reads at 1200 ppm administered as rodent chow starting from 1.5 months and measured after 7 months by RNA-Seq analysis (reference value: 41.082 to 74.744 %); assay type: functional; details: route po, time 5.5 months, 4015 h
[18] = molecular target: T1, Macrophage colony-stimulating factor 1 receptor (Mus musculus); assay: (§4) In vivo inhibition of CSF1R in wildtype mouse assessed as number of Iba1 positive cells per FOV in […] cortex at 1200 ppm administered as rodent chow starting from 1.5 months to 4 months followed by compound removal and measured after 1 months by immunolabelling based confocal microscopic analysis (reference value: 193 to 236); assay type: functional; details: route po, time 2.5 months
Mus musculus [19] = assay: as §4, with “Antialzheimer activity” for “In vivo inhibition of CSF1R”, “5XFAD” for “wildtype”, “210” for “193”, “529)” for “236)”; assay type: functional; details: route po, time 2.5 months, 1825 h
Method in brief: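 For the repopulation paradigm, 5xFAD mice ate 1200 ppm PLX5622 chow from 1.5 to 4 months of age. Inhibitor chow was then withdrawn, and brains were examined one month later. Sections were stained with Thio-S and immunolabeled for IBA1, then analysed by confocal microscopy in cortical regions.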

Sequence of RAC-gamma serine/threonine-protein kinase (Q9Y243 whole entry): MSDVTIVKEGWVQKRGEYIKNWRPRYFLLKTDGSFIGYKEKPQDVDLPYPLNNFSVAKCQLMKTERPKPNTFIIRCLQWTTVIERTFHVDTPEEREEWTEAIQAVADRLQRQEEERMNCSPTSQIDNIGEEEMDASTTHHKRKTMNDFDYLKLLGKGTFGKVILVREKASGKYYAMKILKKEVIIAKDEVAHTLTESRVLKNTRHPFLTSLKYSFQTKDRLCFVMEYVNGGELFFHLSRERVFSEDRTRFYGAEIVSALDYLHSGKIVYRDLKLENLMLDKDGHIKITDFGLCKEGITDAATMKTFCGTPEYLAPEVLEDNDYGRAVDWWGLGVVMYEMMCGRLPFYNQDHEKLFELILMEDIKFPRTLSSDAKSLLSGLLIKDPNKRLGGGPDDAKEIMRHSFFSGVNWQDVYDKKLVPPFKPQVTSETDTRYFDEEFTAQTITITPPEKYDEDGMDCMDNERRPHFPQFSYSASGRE
Sequence of Serine/threonine-protein kinase BRSK1 (Q8TDC3 whole entry): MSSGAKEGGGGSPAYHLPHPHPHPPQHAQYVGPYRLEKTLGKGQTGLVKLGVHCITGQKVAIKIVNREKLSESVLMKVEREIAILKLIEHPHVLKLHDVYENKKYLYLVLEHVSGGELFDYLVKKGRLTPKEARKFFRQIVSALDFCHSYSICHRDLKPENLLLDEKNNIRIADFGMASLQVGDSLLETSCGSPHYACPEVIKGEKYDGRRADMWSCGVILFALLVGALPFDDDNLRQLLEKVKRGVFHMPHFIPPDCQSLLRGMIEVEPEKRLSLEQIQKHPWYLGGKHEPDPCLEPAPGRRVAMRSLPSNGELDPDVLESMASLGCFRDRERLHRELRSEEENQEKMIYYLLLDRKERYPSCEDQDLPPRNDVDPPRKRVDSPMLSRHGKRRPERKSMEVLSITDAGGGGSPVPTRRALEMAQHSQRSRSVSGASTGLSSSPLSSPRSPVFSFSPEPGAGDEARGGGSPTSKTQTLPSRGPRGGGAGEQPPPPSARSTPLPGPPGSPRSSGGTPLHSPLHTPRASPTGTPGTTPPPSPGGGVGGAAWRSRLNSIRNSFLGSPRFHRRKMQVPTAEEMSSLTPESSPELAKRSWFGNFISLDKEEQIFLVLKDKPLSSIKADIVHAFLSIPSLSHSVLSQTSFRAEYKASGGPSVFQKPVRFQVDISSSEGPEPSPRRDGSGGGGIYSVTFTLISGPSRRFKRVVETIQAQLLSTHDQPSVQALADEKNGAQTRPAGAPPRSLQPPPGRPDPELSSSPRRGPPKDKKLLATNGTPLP

With COc1ncc(F)cc1CNc1ccc(Cc2c[nH]c3ncc(C)cc23)c(F)n1 [PLX-5622] the IC50 [1] was over 1 µM, the IC50 [2] was over 1 µM and the IC50 (CDK7/Cyclin H/MNAT1) was over 1 µM. For the same molecule, the IC50 (Ephrin type-B receptor 1) was over 1 µM, the IC50 [3] was over 1 µM and the IC50 [4] was over 1 µM. For the same molecule, the IC50 [5] was over 1 µM, the AUC(0-inf) [6] was 15500 ng·h/mL and the clearance [7] was 3 mL/min/kg. For the same molecule, the AUC at 336 h [8] was 23100 ng·h/mL, the Kp at 336 h [9] was 0.22 and the Activity [10] was 0.03 meter/s. For the same molecule, the Activity (Mus musculus [11]) was 66.975 um3, the Flu intensity [12] was 0.1 a.u and the Flu intensity [13] was 0.086 a.u. The Activity (Mus musculus [14]) was 9.38%, the Activity [15] was 0 RPKM and the Activity [16] was 0.199 RPKM. It also gave an Activity [17] of 83.733%, an Activity [18] of 51 and an Activity (Mus musculus [19]) of 66.
